Consider two compounds from ChEMBL document CHEMBL1153035, “Desmethoxymajusculamide C, a cyanobacterial depsipeptide with potent cytotoxicity in both cyclic and ring-opened forms” (J Nat Prod, 2009).

Each structure is given as a SMILES string. pIC50: −log10 of the molar value. Active and inactive are the calls of the source. The rule behind the calls is not given here. Starred links: 1 amine or outer side, 2 acyl side, 3 side chain; linkers in the order of their positions; H or OH if unused. Non-standard residues stand in square brackets, D forms with d. Residues, ends and D or L forms follow the SMILES beside them. *: point of attachment. X1 = CC[C@H](C)[C@H](OC(=O)[C@@H](C)[C@@H](CC)N[*:1])C(=O)[*:2]; Pentanoyl(2S-OH,3S-Me) = CC[C@H](C)[C@H](O)C(=O)*; X2 = C[C@H](N[*:1])C(=O)C(C)(C)C(=O)[*:2]; NMeF = CN[C@@H](Cc1ccccc1)C(=O)O; NMeI = CC[C@H](C)[C@H](NC)C(=O)O; X3 = CC[C@@H](N*)[C@H](C)C(=O)O; NMeV = CN[C@H](C(=O)O)C(C)C

Data set [1] concerns MDA-MB-435. In words: Selectivity ratio, IC50 for human MDA-MB-435 cells to IC50 for human HCT116 cells. The format is functional.
Data set [2] in a line: Selectivity ratio, IC50 for […] cells to IC50 for human HCT116 cells. In kind it is functional.
For data set [3], the system named is MDA-MB-435. As to the kind of experiment: Cytotoxicity against human MDA-MB-435 cells after 24 hrs. The format is functional, cell-based. To be noted: MDA-MB-435, 24 h.
Data set [4] deals with HCT-116. As to the kind of experiment: Cytotoxicity against human HCT116 cells after 120 hrs. To be noted: HCT-116, 120 h.
The subject of the next data set is A10. In words: Effect on actin cytoskeleton in rat A10 cells assessed as loss of F-actin filament at 52 nM by TRITC-phalloidin staining. In kind it is functional, cell-based. The procedure, abridged: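 A-10 cells on glass coverslips in BME + 10% fetal calf serum, exposed 24 h, then fixed with 3% paraformaldehyde, permeabilized with 0.2% Triton X-100, and reduced with NaBH4. Stained 45 min with 100 nM TRITC-phalloidin plus DAPI. F-actin examined by fluorescence microscopy against vehicle-treated control.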

A short description of data set [5]: Cytotoxicity against mouse Neuro2a cells after 24 hrs. The format is functional, cell-based. To be noted: N2a.
Another data set concerns NCI-H460. In words: Cytotoxicity against human H460 cells after 24 hrs. The format is functional, cell-based. To be noted: NCI-H460, 24 h.
For data set [6], the system named is HCT-116. As to the kind of experiment: Selectivity ratio, IC50 for human H460 cells to IC50 for human HCT116 cells. In kind it is functional.
Data set [7] deals with HCT-116. As to the kind of experiment: Antitumor activity against human HCT116 cells xenografted in SCID mouse at 0.62 mg/kg, iv daily for 5 days relative to control. In kind it is functional, organism-based. More on the design: dose 0.62 mg/kg. The procedure, abridged:
(§1)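 HCT-116 tumor cells from tissue, 10^6 implanted subcutaneously into pooled SCID mice (>17 g, weights within 5 g), 5 per group. Starting 1 day after inoculation, bolus tail-vein iv daily for 5 days. Vehicle: DMSO stock diluted 1:1 with Cremophor-propylene glycol (40:60), then ≥10-fold with saline. Minimum %T/C reported; sacrifice at day 30.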

Data set [8] concerns HCT-116. As to the kind of experiment: Cytotoxicity against human HCT116 cells assessed as clonogenic concentration required for 10% surviving fraction after 7 days. The format is functional. An outline of the steps:
(§2)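 HCT-116 cells seeded at 200 or 20,000 per 60 mm dish in RPMI + 10% FBS. Drug added at a final top concentration of 10 µg/mL (10.5 µM) with 10-fold dilutions, for 2 h or 24 h then replaced by drug-free medium, or left continuously (168 h). After 7 days, colonies stained with methylene blue; colonies of ≥50 cells counted and normalized to untreated control.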

In data set [9] the test system is HCT-116. As to the kind of experiment: Cytotoxicity against human HCT116 cells assessed as clonogenic concentration required for 10% surviving fraction after 2 hrs. In kind it is functional. An outline of the steps: as §2
In data set [10] the test system is HCT-116. In words: Antitumor activity against human HCT116 cells xenografted in SCID mouse assessed as tumor growth rate at 0.31 mg/kg, iv dosed daily for 5 days relative to control. In kind it is functional, organism-based. More on the design: dose 0.31 mg/kg. An outline of the steps: as §1
Background: A xenograft is tissue or cells of one species grown in another, often human tumour cells in immunodeficient mice.

For data set [11], the system named is HCT-116. As to the kind of experiment: Cytotoxicity against human HCT116 cells assessed as clonogenic concentration required for 10% surviving fraction after 24 hrs. In kind it is functional. An outline of the steps: as §2
The nature of data set [12]: Toxicity in human HCT116 cells xenografted in SCID mouse assessed as maximum tolerated dose. In kind it is organism-based, HCT-116. To be noted: in vivo, read-out: Activity.

What is called pIC50 is the IC50 on a negative log10 scale, so that one unit is a factor of ten. Read a low pIC50 as a large IC50. For `CC[C@H](C)[C@H](O)C(=O)NCC(=O)N(C)[C@H](C(=O)NCC(=O)N(C)[C@H](C(=O)N(C)[C@@H](Cc1ccccc1)C(=O)N[C@@H](C)C(=O)C(C)(C)C(=O)N[C@@H](C)C(=O)N[C@H](CC)[C@H](C)C(=O)O)C(C)C)[C@@H](C)CC` ({Pentanoyl(2S-OH,3S-Me)}-G[NMeI]G[NMeV][NMeF][X2]A-X3), the results for the Ratio IC50 (in the data set with MDA-MB-435 [1]; in data set [2]; with HCT-116 [6]) were 14, 10 and 5, respectively. Moreover, the pIC50 was 6.64 in the data set on MDA-MB-435 [3], 7.80 with HCT-116 [4], less than 6.00 in data set [5] and 7.03 with NCI-H460. Further, the result with A10 was Active.

In the case of `CC[C@H](C)[C@@H]1OC(=O)[C@@H](C)[C@@H](CC)NC(=O)[C@H](C)NC(=O)C(C)(C)C(=O)[C@H](C)NC(=O)[C@H](Cc2ccccc2)N(C)C(=O)[C@H](C(C)C)N(C)C(=O)CNC(=O)[C@H]([C@@H](C)CC)N(C)C(=O)CNC1=O` [DESMETHOXYMAJUSCULAMIDE C] (cyclo(A[X1]G[NMeI]G[NMeV][NMeF][X2])), the Ratio IC50 turned out to be 11 in the data set on MDA-MB-435 [1], 10 in data set [2] and 5 in the data set on HCT-116 [6]. Moreover, the outcome in the data set on HCT-116 [7], with A10 and in the data set with HCT-116 [10] was Active. Also, the Activity was 2.1 nM with HCT-116 [8], greater than 10.5 µM in the data set with HCT-116 [9] and greater than 10.5 µM with HCT-116 [11]. For the same compound, the pIC50 with MDA-MB-435 [3] was 6.66; in the data set on HCT-116 [4] it was 7.70; in data set [5], less than 6.00; with NCI-H460, 7.20. Also, in [12], the MTD was 2.5 mg/kg.
